Values after ≈ are worked out from the molar mass of the structure shown. Active and inactive are the calls of the source. The calls are words filed in the database; no cut-off is given here.
Key:
[1] = test system: Human immunodeficiency virus; experiment: Antiviral activity against HIV replication in human H9 lymphocytes; assay type: functional, organism-based
Hepatitis B virus [2] = experiment: Antiviral activity against Hepatitis B virus infected in human MS-G2 cells assessed as inhibition of surface antigen secretion at 20 ug/ml after 3 days by ELISA; assay type: functional
How it was run: (§1)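 MS-G2 cells (HepG2 transfected with two copies of HBV genome, secreting virus) grown in RPMI-1640 with 10% fetal calf serum at 37 °C, 5% CO2. Seeded 3 × 10^5 cells/well, attached overnight, then given compound in DMSO (1, 5, 10, 20 μg/mL; DMSO ≤2.5 μL/mL; DMSO-only control). Media collected at 3 days. HBsAg and HBeAg measured by ELISA at 490 nm. % inhibition taken relative to control.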

Hepatitis B virus [3] = experiment: Antiviral activity against Hepatitis B virus infected in human MS-G2 cells assessed as inhibition of surface antigen secretion at 10 ug/ml after 3 days by ELISA; assay type: functional; design: scale not given: the % may be the effect or the level left; how it was run: as §1
Hepatitis B virus [4] = experiment: Antiviral activity against Hepatitis B virus infected in human MS-G2 cells assessed as inhibition of early antigen secretion at 20 ug/ml after 3 days by ELISA; assay type: functional; how it was run: as §1
Hepatitis B virus [5] = experiment: Antiviral activity against Hepatitis B virus infected in human MS-G2 cells assessed as inhibition of early antigen secretion at 10 ug/ml after 3 days by ELISA; assay type: functional; design: scale not given: the % may be the effect or the level left; how it was run: as §1
[6] = Cytotoxicity against human MS-G2 cells at 10 ug/ml by AST method; assay type: cell-based
How it was run: (§2)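 Cell damage in compound-treated MS-G2 cultures was measured by aspartate transaminase (AST) kit. AST above 25 IU/L was taken as indicating cell damage or lysis.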

[7] = Cytotoxicity against human MS-G2 cells at 20 ug/ml by AST method; assay type: cell-based; how it was run: as §2
H9 = experiment: Cytotoxicity against human H9 cells; assay type: cell-based

| Compound | Activity [1] | Activity (Hepatitis B virus [2]) | Activity (Hepatitis B virus [3]) [%] | Activity (Hepatitis B virus [4]) | Activity (Hepatitis B virus [5]) [%] | Activity [6] [IU/L] | Activity [7] [IU/L] | IC50 (H9) [µg/mL] |
| --- | --- | --- | --- | --- | --- | --- | --- | --- |
| CC=C(C)C(=O)O[C@@H]1c2cc3c(c(O)c2-c2c(cc(OC)c(OC)c2OC)C[C@@H](C)[C@H]1C)OCO3 | inactive | Toxic | <25 | Toxic | 25.8 | 16.8 | 47.8 | – |
| COC1=C(OC)C(=O)[C@]23COc4c5c(cc(c42)[C@H](OC(=O)/C=C/c2ccccc2)[C@H](C)[C@H](C)CC3=C1)OCO5 [SCHIARISANRIN D] | – | <25% | <25 | 42.9% | 27 | 20.1 | 22 | – |
| CCC(C)C(=O)O[C@@H]1c2cc3c(c(O)c2-c2c(cc(OC)c(OC)c2OC)C[C@@H](C)[C@H]1C)OCO3 (stereo partly specified) [SCHIZARIN B] | inactive | 54.9% | 42.6 | 42.1% | 40.7 | 17.6 | 15.5 | – |
| CCCCCC(=O)O[C@@H]1c2cc3c(c(O)c2-c2c(cc(OC)c(OC)c2OC)C[C@@H](C)[C@H]1C)OCO3 [SCHIZARIN C] | inactive | Toxic | <25 | Toxic | <25 | 16 | 35.9 | – |
| COc1cc2c(c(OC)c1OC)-c1c(cc3c(c1O)OCO3)[C@@H](OC(=O)c1ccccc1)[C@H](C)[C@H](C)C2 [SCHIZARIN E] | inactive | Toxic | <25 | Toxic | 31.8 | 20.2 | 44.3 | 2.08 (≈ 4.11 µM) |
| CCC(C)C(=O)O[C@H]1c2cc3c(c4c2C(C(=O)C(=O)OC)(CO4)/C(=C\C(=O)OC)C[C@@H](C)[C@H]1C)OCO3 (stereo partly specified) [TAIWANSCHIRIN A] | – | <25% | <25 | 43% | <25 | 14.1 | 14.8 | – |

From ChEMBL document CHEMBL1150814, “Schizanrins [corrected] B, C, D, and E, four new lignans from Kadsura matsudai and their antihepatitis activities” (J Nat Prod, 2001)
